According to ChEMBL document CHEMBL3098054, “The synthesis of novel taxoids for oral administration” (Bioorg Med Chem, 2014):

Experiments:
NCI-H460 = test: Cytotoxicity against human NCI-H460 cells at 1 uM after 72 hrs by MTT assay; type: functional; details: NCI-H460, 72 h, read-out: GI
Procedure, shortened: (§1)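 Cells plated at 2000–5000/well, attached overnight at 37 °C. DMSO stocks (100 mM) serially diluted in medium to a final 1 µM, tested in duplicate wells. Exposure 72 h at 37 °C, 5% CO₂. MTT (5 mg/mL, 10 µL) added for 4 h. Lysis in 10% SDS / 5% isopropanol / 0.012 N HCl, then OD read at 580–680 nm.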

DU-145 = test: Cytotoxicity against human DU145 cells at 1 uM after 72 hrs by MTT assay; type: functional; details: DU-145, 72 h, read-out: GI; procedure, shortened: as §1
HL-60 = test: Cytotoxicity against human HL60 cells at 1 uM after 72 hrs by MTT assay; type: functional; details: HL-60, 72 h, read-out: GI; procedure, shortened: as §1
[1] = (§2) Efflux ratio of apparent permeability from basolateral to apical side over apical to basolateral side in human Caco2 cells at 10 uM after 90 mins by LC-MS/MS analysis; type: ADME, cell-based, Caco-2; details: Caco-2
Procedure, shortened: (§3)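 Caco-2 cells cultured 21 days on 24-well inserts, TEER >250 Ω·cm². Monolayers pre-incubated in HBSS pH 7.4 at 37 °C. Compound added to the donor side at 10 µM, 37 °C, 5% CO₂, 90 min, in the A-to-B and B-to-A directions. Donor and receiver levels measured by LC-MS/MS. Papp calculated from receiver amount, membrane area 0.7 cm², time and initial donor concentration. Efflux ratio = B–A/A–B.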

[2] = (§4) Apparent permeability from basolateral to apical side in human Caco2 cells at 10 uM after 90 mins by LC-MS/MS analysis; type: ADME, cell-based, Caco-2; details: Caco-2
A-375 = test: Cytotoxicity against human A375 cells at 1 uM after 72 hrs by MTT assay; type: functional; details: A-375, 72 h, read-out: GI
Procedure, shortened: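 Cells plated at 2000–5000/well, attached overnight at 37 °C. DMSO stocks (100 mM) serially diluted in medium to a final 1 µM, tested in duplicate wells. MTT (5 mg/mL, 10 µL) added for 4 h. Lysis in 10% SDS / 5% isopropanol / 0.012 N HCl, then OD read at 580–680 nm.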

HT-29 = test: Cytotoxicity against human HT-29 cells at 1 uM after 72 hrs by MTT assay; type: functional; details: HT-29, 72 h, read-out: GI; procedure, shortened: as §1
[3] = (§5) Apparent permeability from apical to basolateral side in human Caco2 cells at 10 uM after 90 mins by LC-MS/MS analysis; type: ADME, cell-based, Caco-2; details: Caco-2
MCF7 [4] = test: Cytotoxicity against human MCF7 cells after 72 hrs by MTT assay; type: functional, cell-based; details: MCF7, 72 h
Procedure, shortened: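 MCF-7 cells exposed to compound for 72 h and read by MTT. At least six replicate wells per assay, run on three separate occasions. IC₅₀ given as mean with standard deviation.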

A2780 = test: Cytotoxicity against human A2780 cells at 1 uM after 72 hrs by MTT assay; type: functional; details: A2780, 72 h, read-out: GI; procedure, shortened: as §1
HeLa = test: Cytotoxicity against human HeLa cells at 1 uM after 72 hrs by MTT assay; type: functional; details: read-out: GI; procedure, shortened: as §1
MCF7 [5] = test: Cytotoxicity against human MCF7 cells at 1 uM after 72 hrs by MTT assay; type: functional; details: MCF7, 72 h, read-out: GI; procedure, shortened: as §1
Caco-2 [6] = test: as §2; type: ADME, cell-based; details: caco-2, 1.5 h, 10 µM; procedure, shortened: as §3
Caco-2 [7] = test: as §4; type: ADME, cell-based; details: caco-2, 1.5 h, 10 µM
[8] = Apparent permeability from basolateral to apical side in wild-type MDCK cells at 5 uM after 90 mins; type: ADME, cell-based, Canis lupus familiaris; details: dog
Procedure, shortened: (§6)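 MDCK-MDR1 monolayers grown on polycarbonate filter Transwells, confluent 5 days after seeding, TEER >1000 Ω·cm² before use. MDCK-WT cells plated at 5.0 × 10⁴ cells/well and used after 6 days at TEER >200 Ω·cm². Transport run at 37 °C in HBSS pH 7.4 for 90 min, in both directions. Lucifer yellow permeability and TEER change served as monolayer integrity checks. Efflux ratio = Papp(B–A)/Papp(A–B).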

MDR1 [9] = test: Apparent permeability from basolateral to apical side in MDCK cells expressing MDR1 at 5 uM after 90 mins; type: ADME, cell-based, Canis lupus familiaris; details: dog; procedure, shortened: as §6
MDR1 [10] = test: Efflux ratio of apparent permeability from basolateral to apical side over apical to basolateral side in MDCK cells expressing MDR1 at 5 uM after 90 mins; type: ADME, cell-based, Canis lupus familiaris; details: dog; procedure, shortened: as §6
Caco-2 [11] = test: as §5; type: ADME, cell-based; details: caco-2, 1.5 h, 10 µM
[12] = Efflux ratio of apparent permeability from basolateral to apical side over apical to basolateral side in wild-type MDCK cells at 5 uM after 90 mins; type: ADME, cell-based, Canis lupus familiaris; details: dog; procedure, shortened: as §6
[13] = target: ATP-dependent translocase ABCB1 (Homo sapiens, UniProt P08183); test: Inhibition of MDR1 (unknown origin) expressed in MDCK cells at 10 uM after 90 mins; type: ADME, cell-based; details: 1.5 h
Procedure, shortened: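 P-gp inhibition measured as digoxin bidirectional transport across MDCK-MDR1 monolayers at 37 °C in HBSS pH 7.4, with test compound present at 10 µM. Read-out is the change in digoxin efflux ratio, Papp(B–A)/Papp(A–B).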

[14] = Apparent permeability from apical to basolateral side in wild-type MDCK cells at 5 uM after 90 mins; type: ADME, cell-based, Canis lupus familiaris; details: dog; procedure, shortened: as §6
MDR1 [15] = test: Apparent permeability from apical to basolateral side in MDCK cells expressing MDR1 at 5 uM after 90 mins; type: ADME, cell-based, Canis lupus familiaris; details: dog; procedure, shortened: as §6

Chain of ATP-dependent translocase ABCB1 (P08183 whole entry): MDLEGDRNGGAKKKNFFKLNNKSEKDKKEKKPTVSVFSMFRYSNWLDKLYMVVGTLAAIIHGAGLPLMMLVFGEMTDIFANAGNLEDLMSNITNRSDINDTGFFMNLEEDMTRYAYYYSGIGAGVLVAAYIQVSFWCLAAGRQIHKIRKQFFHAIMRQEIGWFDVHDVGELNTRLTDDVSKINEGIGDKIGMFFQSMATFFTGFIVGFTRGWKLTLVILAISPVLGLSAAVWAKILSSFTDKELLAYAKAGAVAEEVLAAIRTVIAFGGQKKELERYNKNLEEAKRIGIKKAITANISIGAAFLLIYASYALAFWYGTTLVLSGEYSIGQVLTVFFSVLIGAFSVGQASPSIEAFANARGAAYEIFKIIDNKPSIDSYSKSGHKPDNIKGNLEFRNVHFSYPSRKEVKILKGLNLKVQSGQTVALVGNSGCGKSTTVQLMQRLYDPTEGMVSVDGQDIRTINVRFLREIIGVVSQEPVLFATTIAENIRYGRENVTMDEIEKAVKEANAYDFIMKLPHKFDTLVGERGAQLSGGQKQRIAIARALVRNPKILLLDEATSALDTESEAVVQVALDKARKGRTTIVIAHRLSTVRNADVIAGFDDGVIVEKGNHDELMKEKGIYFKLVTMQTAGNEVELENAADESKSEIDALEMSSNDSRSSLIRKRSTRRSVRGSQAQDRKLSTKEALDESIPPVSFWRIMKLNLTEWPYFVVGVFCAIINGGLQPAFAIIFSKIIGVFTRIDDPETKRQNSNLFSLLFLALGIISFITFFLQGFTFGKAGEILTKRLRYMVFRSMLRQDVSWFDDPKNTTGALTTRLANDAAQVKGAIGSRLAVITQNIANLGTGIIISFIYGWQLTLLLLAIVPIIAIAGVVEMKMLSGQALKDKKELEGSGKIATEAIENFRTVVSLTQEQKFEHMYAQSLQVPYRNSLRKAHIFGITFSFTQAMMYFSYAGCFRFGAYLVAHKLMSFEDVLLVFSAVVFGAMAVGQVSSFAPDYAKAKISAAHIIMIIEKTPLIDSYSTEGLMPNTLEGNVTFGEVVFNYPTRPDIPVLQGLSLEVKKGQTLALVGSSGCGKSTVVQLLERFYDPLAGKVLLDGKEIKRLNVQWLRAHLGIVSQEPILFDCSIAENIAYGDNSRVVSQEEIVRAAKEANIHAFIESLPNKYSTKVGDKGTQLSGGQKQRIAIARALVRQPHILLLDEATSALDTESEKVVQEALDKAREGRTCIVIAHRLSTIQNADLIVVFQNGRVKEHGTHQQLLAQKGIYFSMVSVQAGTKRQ

SMILES | inhibition of growth at 1 µM (NCI-H460) [%] | inhibition of growth at 1 µM (DU-145) [%] | inhibition of growth at 1 µM (HL-60) [%] | efflux ratio at 1.5 h, 10 µM [1] | Papp B→A at 1.5 h, 10 µM [2] [×10⁻⁶ cm/s] | inhibition of growth at 1 µM (A-375) [%] | inhibition of growth at 1 µM (HT-29) [%] | Papp A→B at 1.5 h, 10 µM [3] [×10⁻⁶ cm/s] | IC50 (MCF7 [4]) [nM] | inhibition of growth at 1 µM (A2780) [%] | inhibition of growth at 1 µM (HeLa) [%] | inhibition of growth at 1 µM (MCF7 [5]) [%] | Ratio (Caco-2 [6]) | Papp B→A at 1.5 h, 5 µM [8] [×10⁻⁶ cm/s] | Papp B→A at 1.5 h, 5 µM (MDR1 [9]) [×10⁻⁶ cm/s] | efflux ratio at 1.5 h, 5 µM (MDR1 [10]) | efflux ratio at 1.5 h, 5 µM [12] | inhibition (INH) [13] | Papp A→B at 1.5 h, 5 µM [14] [×10⁻⁶ cm/s] | Papp A→B at 1.5 h, 5 µM (MDR1 [15]) [×10⁻⁶ cm/s] | also measured
CO[C@H]1C[C@H]2OC[C@@]2(OC(C)=O)[C@H]2[C@H](OC(=O)c3ccccc3)[C@]3(O)C[C@H](OC(=O)[C@H](O)[C@@H](NC(=O)OC(C)(C)C)c4ccccc4)C(C)=C([C@@H](OC(=O)N(C)C)C(=O)[C@]12C)C3(C)C | 83.3 | 84.8 | 97.2 | 4.08 | 33.1 | 87.7 | 87.9 | 8.11 | 1.58 | 94.8 | 99.8 | 93.5 | – | – | – | – | – | – | – | – | –
CO[C@H]1C(=O)[C@]2(C)[C@@H](OC(=O)N(C)C)C[C@H]3OC[C@@]3(OC(C)=O)[C@H]2[C@H](OC(=O)c2ccccc2)[C@]2(O)C[C@H](OC(=O)[C@H](O)[C@@H](NC(=O)OC(C)(C)C)c3ccccc3)C(C)=C1C2(C)C | 86.6 | 87.5 | 97.8 | – | – | 90.4 | 89.8 | – | 9.63 | 95.8 | 103 | 102 | 1.73 | 3.17 | 5.26 | 10.1 | 2.28 | Active | 1.39 | 0.52 | Papp (Caco-2 [7]): 26 ×10⁻⁶ cm/s; Papp (Caco-2 [11]): 10.6 ×10⁻⁶ cm/s
CO[C@H]1C(=O)[C@]2(C)[C@@H](OC(=O)N(C)C)C[C@H]3OC[C@@]3(OC(C)=O)[C@H]2[C@H](OC(=O)c2ccccc2)[C@]2(O)C[C@H](OC(=O)[C@H](O)[C@H](CC(C)C)NC(=O)OC(C)(C)C)C(C)=C1C2(C)C | – | – | – | – | – | – | – | – | 13.3 | – | 102 | – | 1.59 | – | – | – | – | – | – | – | Papp (Caco-2 [7]): 30.9 ×10⁻⁶ cm/s; Papp (Caco-2 [11]): 10.7 ×10⁻⁶ cm/s
CO[C@H]1C[C@H]2OC[C@@]2(OC(C)=O)[C@H]2[C@H](OC(=O)c3ccccc3)[C@]34OC(=O)O[C@H]3[C@H](OC(=O)[C@H](O)[C@@H](NC(=O)OC(C)(C)C)c3ccccc3)C(C)=C([C@@H](OC(=O)N(C)C)C(=O)[C@]12C)C4(C)C | – | – | – | 2.04 | 33.5 | – | – | 16.4 | 7.93 | – | – | – | – | 2.99 | 6.38 | 10.1 | 2.13 | Active | 1.4 | 0.63 | –
C[C@H]1O[C@@H](O[C@H]2[C@@H](O)C[C@H](O[C@H]3[C@@H](O)C[C@H](O[C@H]4CC[C@@]5(C)[C@H](CC[C@@H]6[C@@H]5C[C@@H](O)[C@]5(C)[C@@H](C7=CC(=O)OC7)CC[C@]65O)C4)O[C@@H]3C)O[C@@H]2C)C[C@H](O)[C@@H]1O [DIGOXIN] | – | – | – | – | – | – | – | – | – | – | – | – | – | 8.06 | 12.4 | 65.5 | 22.7 | – | 0.35 | 0.19 | –
CC(=O)O[C@H]1C(=O)[C@@]2(C)[C@H]([C@H](OC(=O)c3ccccc3)[C@]3(O)C[C@H](OC(=O)[C@H](O)[C@@H](NC(=O)c4ccccc4)c4ccccc4)C(C)=C1C3(C)C)[C@]1(OC(C)=O)CO[C@@H]1C[C@@H]2O [PACLITAXEL] | – | – | – | 34.4 | 33.4 | – | – | 0.97 | 7.05 | – | – | – | – | 29.8 | 44.1 | 334 | 344 | Not Active | 0.09 | 0.13 | –
